From ChEMBL document CHEMBL4732102, “Sustainable, three-component, one-pot procedure to obtain active anti-flavivirus agents” (Eur J Med Chem, 2021)
pEC50, pIC50: −log10 of the molar value. Activity calls are given as the source filed them. The rule behind the calls is not given here.

Key:
[1] = test system: dengue virus type 2; assay: Antiviral activity against dengue virus 2 EDEN 3295 infected in human Huh-7 cells assessed as reduction in virus replication incubated for 48 hrs by plaque reduction assay; assay type: functional, organism-based; details: EDEN 3295, Huh-7, 48 h
Method in brief: (§1)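 Huh-7 cells (1 × 10^5 seeded) infected 1 h at 37 °C with ZIKV H/PF/2013 at MOI 0.5 or DENV-2 EDEN3295 at MOI 0.3. Dose–response treatment from 0.01 to 100 µM followed, 24 h for ZIKV and 48 h for DENV-2. Supernatant titre measured by BHK-21 plaque assay. EC50 taken from a sigmoidal fit of titre versus concentration; average ± SE of one experiment in duplicate.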

[2] = test system: Zika virus; assay: Antiviral activity against Zika virus H/PF/2013 infected in human Huh-7 cells assessed as reduction in virus replication at 10 uM incubated for 24 hrs by plaque reduction assay relative to control; assay type: functional; set-up: scale not given: the % may be the effect or the level left
Method in brief: (§2)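 Huh-7 cells (1 × 10^5 seeded) infected 1 h at 37 °C with DENV-2 EDEN3295 (MOI 0.3) or ZIKV H/PF/2013 (MOI 0.5). Infected cells then treated at a single 10 µM concentration, 24 h for ZIKV and 48 h for DENV-2. Clarified supernatant titred by BHK-21 plaque assay. Viral titre reduction expressed as percent inhibition.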

[3] = (§3) Cytotoxicity against human Huh-7 cells assessed as reduction in cell viability incubated for 48 hrs by celltiter glo luminescent assay; assay type: cell-based; details: Huh-7 cells
Method in brief: (§4)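 Huh-7 cells (2 × 10^4 seeded, DMEM with 10% FBS) exposed to compound for 48 h at 37 °C. Viability read by CellTiter-Glo luminescence as percent of untreated control. CC50 derived from the viability curve.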

[4] = test system: dengue virus type 2; assay: Inhibition of Dengue virus 2 full length NS5 RNA-dependent RNA polymerase assessed as reduction in elongation activity at 30 uM incubated for 1 hr relative to control
Method in brief: (§5)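 Elongation (primer-dependent) assay: 100 nM full-length DENV-2 NS5, 100 nM U30-3'UTR template and 3 µM Atto-ATP in 50 mM Tris-HCl pH 7.5, 10 mM KCl, 0.5 mM MnCl2, Triton and 10 µM cysteine. Run 1 h at 37 °C; stopped with alkaline phosphatase and AttoPhos fluorescence read at 422/566 nm. Single point at 30 µM; IC50 is average ± SE of one experiment in duplicate.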

[5] = test system: dengue virus type 2; assay: Inhibition of Dengue virus 2 full length NS5 RNA-dependent RNA polymerase assessed as reduction in de novo initiation activity at 30 uM incubated for 1 hr relative to control
Method in brief: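 De novo initiation assay: 100 nM full-length DENV-2 NS5 with 100 nM in vitro transcribed DENV-2 5'UTR-3'UTR RNA, 20 µM each of ATP, GTP and UTP, and 5 µM Atto-CTP. Buffer Tris-HCl pH 7.5 with KCl, 1 mM MgCl2, 0.3 mM MnCl2, Triton X-100 and 10 µM cysteine. Compound at 30 µM; 1 h at 37 °C. Read-out by alkaline phosphatase-released AttoPhos fluorescence (422/566 nm).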

[6] = Selectivity index, ratio of CC50 for human Huh-7 cells to EC50 for dengue virus 2 EDEN 3295 infected in human Huh-7 cells; assay type: toxicity, cell-based; details: read-out: Ratio CC50/EC50
[7] = Inhibition of Dengue virus 2 full length NS5 RNA-dependent RNA polymerase assessed as reduction in elongation activity incubated for 1 hr; set-up: species or system dengue virus type 2; details: for pIC50: read-out: IC50; method in brief: as §5
[8] = Selectivity index, ratio of CC50 for human Huh-7 cells to EC50 for Zika virus H/PF/2013 infected in human Huh-7 cells; assay type: toxicity, cell-based; details: read-out: Ratio CC50/EC50
[9] = test system: Zika virus; assay: Antiviral activity against Zika virus H/PF/2013 infected in human Huh-7 cells assessed as reduction in virus replication incubated for 24 hrs by plaque reduction assay; assay type: functional, organism-based; details: H/PF/2013, Huh-7, 24 h; method in brief: as §1
[10] = test system: dengue virus type 2; assay: Antiviral activity against dengue virus 2 EDEN 3295 infected in human Huh-7 cells assessed as reduction in virus replication at 10 uM incubated for 48 hrs by plaque reduction assay relative to control; assay type: functional; set-up: scale not given: the % may be the effect or the level left; method in brief: as §2
[11] = test system: Huh-7; assay: as §3; assay type: cell-based; details: huh-7, 48 h; method in brief: as §4

Row | pEC50 [1] | inhibition [4] [%] | inhibition [5] | pIC50 [7] | pEC50 [9] | IC50 [7] | SMILES | Activity [2] [%] | CC50 at 48 h [3] [µM] | selectivity ratio [6] | selectivity ratio [8] | Activity [10] [%] | CC50 [11]
1 | 5.51 | 95.9 | 81.5% | 4.63 |  |  | CC(C)(CC(=O)O)NC(=O)c1cc(-c2ccccc2)c(=O)n2c1sc1ccc(OC3CCCCC3)cc12 | 10.6 | 100 | 32 |  |  | 
2 | 5.08 | 92.8 | 75% | 4.66 |  |  | CC(C)C(CC(=O)O)NC(=O)c1cc(-c2ccccc2)c(=O)n2c1sc1ccc(OC3CCCCC3)cc12 (racemic) | 47.4 | 100 | 12 |  |  | 
3 |  | 69.3 | 22.7% |  |  | Not Active | CC(CC(=O)O)NC(=O)c1cc(-c2ccccc2)c(=O)n2c1sc1ccc(OC3CCCCC3)cc12 (racemic) | 29 |  |  |  | 68.1 | Not Active
4 | 5.96 | 42.5 | inactive |  | 5.09 | Not Active | C[C@@H](CO)NC(=O)c1cc(-c2ccccc2)c(=O)n2c1sc1ccc(OC3CCCCC3)cc12 |  | 21.7 | 20 | 2.6 |  | 

Continued, compound first:

Row | SMILES | pEC50 [1] | inhibition [4] [%] | inhibition [5] | pIC50 [7] | pEC50 [9] | IC50 [7] | Activity [2] [%] | CC50 at 48 h [3] [µM] | selectivity ratio [6] | selectivity ratio [8] | Activity [10] [%] | CC50 [11]
5 | O=C(NCC1(C(=O)O)CC1)c1cc(-c2ccccc2)c(=O)n2c1sc1ccc(OC3CCCCC3)cc12 | 5.12 | 96.7 | 68.1% | 4.75 |  |  | 15.8 | 100 | 13.3 |  |  | 
6 | C#C[C@@]1(O)[C@H](O)[C@@H](CO)O[C@H]1n1ccc2c(N)ncnc21 |  |  |  |  |  |  |  |  | 100 | > 100 |  | 
7 | O=C(O)C1CCN(C(=O)c2cc(-c3ccccc3)c(=O)n3c2sc2ccc(OC4CCCCC4)cc23)C1 (racemic) | 5.19 | 64.6 | 11% |  | 5.09 | Not Active |  | > 100 | > 15.6 | > 12.2 |  | 
8 | C[C@H](CO)NC(=O)c1cc(-c2ccccc2)c(=O)n2c1sc1ccc(OC3CCCCC3)cc12 | 5.24 | 42.7 | inactive |  | 5.14 | Not Active |  | 17.9 | 3 | 2.4 |  | 
9 | NC(=O)CCNC(=O)c1cc(-c2ccccc2)c(=O)n2c1sc1ccc(OC3CCCCC3)cc12 | 6.05 | 37.2 | inactive |  | 5.14 | Not Active |  | 52.3 | 58 | 7.1 |  | 
10 | O=C(O)CC(NC(=O)c1cc(-c2ccccc2)c(=O)n2c1sc1ccc(OC3CCCCC3)cc12)c1ccccc1 (racemic) | 5.92 | 96.2 | 79.3% | 4.98 | 5.30 |  |  | 100 | 83 | 20 |  | 
11 | O=C(O)C1CCCN(C(=O)c2cc(-c3ccccc3)c(=O)n3c2sc2ccc(OC4CCCCC4)cc23)C1 (racemic) |  | 64.9 | inactive |  |  | Not Active | 26.3 |  |  |  | 65.3 | Not Active
12 | O=C(c1cc(-c2ccccc2)c(=O)n2c1sc1ccc(OC3CCCCC3)cc12)N1CCCC(O)C1 (racemic) | 5.89 | 36.9 | inactive |  | 4.95 | Not Active |  | 22.2 | 17 | 2 |  | 
